Laboratory results: ChEMBL document CHEMBL1123760, “Synthesis and oral antifungal activity of novel azolylpropanolones and related compounds” (1987)
≈ marks a conversion by molar mass, not a printed value.

Columns and labels:
Assay type in all cases: functional
Aspergillus fumigatus = assay: In vitro antifungal activity against Aspergillus fumigatus; details: Aspergillus fumigatus; read-out: MIC
In short: (§1)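 Broth microdilution MIC in Sabouraud's glucose broth; final inocula 1 × 10^5 cells/mL (yeast) or 1 × 10^5 conidia/mL (mold and dermatophyte).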

Candida albicans [1] = assay: Minimum effective concentration for inhibition of pseudomycelium formation in Candida albicans; details: for minimal effective concentration: Candida albicans, read-out: MEC
In short: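 C. albicans KE-2 (clinical isolate) at a final 1 × 10^6 yeast cells/mL in EMEM with 20% calf serum; compounds diluted by the same microtiter system as for MICs. After incubation, wells were Giemsa-stained (5% in phosphate buffer) and read by microscope. MEC is the lowest concentration preventing typical pseudomycelium formation.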

Trichophyton benhamiae = assay: In vitro antifungal activity against Trichophyton asteroides; in short: as §1
Candida albicans [2] = assay: In vitro antifungal activity against Candida albicans; details: Candida albicans; read-out: MIC; in short: as §1
Mus musculus = assay: Ratio of in vivo number of survivors / total infected; design: reference not given here
[3] = Trichophyton benhamiae, read-out: MIC

Row | Structure (SMILES) | MIC (Aspergillus fumigatus) | minimal effective concentration (Candida albicans [1]) | MIC (Trichophyton benhamiae; [3]) | MIC (Candida albicans [2]) | No. of survivors (Mus musculus) | MEC (Candida albicans [1]) | MIC (Trichophyton benhamiae)
1 | O=S1O[C@H](c2ccc(Cl)cc2)[C@@](Cn2cncn2)(c2ccc(Cl)cc2Cl)O1 (stereo partly drawn) | 25 µg/mL (≈ 56.2 µM) | 0.16 µg/mL | 0.1 µg/mL (≈ 0.225 µM) | 50 µg/mL (≈ 112 µM) | – | – | –
2 | CC(C)[C@H]1OCO[C@]1(Cn1cncn1)c1ccc(Cl)cc1 | 100 µg/mL (≈ 325 µM) | 0.04 µg/mL | 0.2 µg/mL (≈ 0.65 µM) | > 100 µg/mL | 7 | – | –
3 | O=C(c1ccc(Cl)cc1)C(O)(Cn1cnnc1)c1ccc(Cl)cc1 (stereo not drawn) | > 100 µg/mL | > 20 µg/mL | 50 µg/mL (≈ 138 µM) | > 100 µg/mL | – | – | –
4 | Clc1ccc([C@H]2OCO[C@]2(Cn2cncn2)c2ccc(Cl)cc2Cl)cc1 | 0.2 µg/mL (≈ 0.487 µM) | 0.02 µg/mL | 0.1 µg/mL (≈ 0.243 µM) | 50 µg/mL (≈ 122 µM) | – | – | –
5 | COc1ccccc1C(O)C(O)(Cn1cncn1)c1ccccc1OC (stereo not drawn) | > 100 µg/mL | 10 µg/mL | 3.1 µg/mL (≈ 8.72 µM) | > 100 µg/mL | – | – | –
6 | O=C(c1ccc(Cl)cc1)C(O)(Cn1cncn1)c1ccccc1Cl (stereo not drawn) | > 100 µg/mL | 10 µg/mL | 0.8 µg/mL (≈ 2.21 µM) | > 100 µg/mL | – | – | –
7 | O=C(c1ccc(Cl)cc1Cl)C(O)(Cn1cnnc1)c1ccc(Cl)cc1Cl (stereo not drawn) | > 100 µg/mL | > 20 µg/mL | 25 µg/mL (≈ 58 µM) | > 100 µg/mL | – | – | –
8 | O=C(c1ccc(F)cc1)C(O)(Cn1cncn1)c1ccc(Cl)cc1 (stereo not drawn) | > 100 µg/mL | 1.25 µg/mL | 0.8 µg/mL (≈ 2.31 µM) | 100 µg/mL (≈ 289 µM) | – | – | –
9 | O=C(c1ccccc1Cl)C(O)(Cn1cncn1)c1ccccc1Cl (stereo not drawn) | 50 µg/mL (≈ 138 µM) | 0.08 µg/mL | 0.1 µg/mL (≈ 0.276 µM) | 50 µg/mL (≈ 138 µM) | 2 | – | –
10 | O=C1O[C@H](c2ccccc2)[C@@](Cn2ccnc2)(c2ccc(Cl)cc2Cl)O1 | 20 µg/mL (≈ 51.4 µM) | 0.16 µg/mL | 0.1 µg/mL (≈ 0.257 µM) | 100 µg/mL (≈ 257 µM) | – | – | –
11 | CC(C)C(=O)C(O)(Cn1cnnc1)c1ccc(Cl)cc1Cl (stereo not drawn) | > 100 µg/mL | 2.5 µg/mL | 50 µg/mL (≈ 152 µM) | > 100 µg/mL | – | – | –
12 | O=C(c1ccc(Cl)cc1Cl)C(O)(Cn1cnnc1)c1ccc(Cl)cc1 (stereo not drawn) | > 100 µg/mL | > 20 µg/mL | > 100 µg/mL | > 100 µg/mL | – | – | –
13 | CC(C)[C@H]1OS(=O)O[C@@]1(Cn1cncn1)c1ccc(Cl)cc1 (stereo partly drawn) | > 100 µg/mL | 0.16 µg/mL | 0.4 µg/mL (≈ 1.17 µM) | > 100 µg/mL | – | – | –
14 | O=C(c1ccccc1)C(O)(Cn1cnnc1)c1ccccc1 (stereo not drawn) | > 100 µg/mL | > 20 µg/mL | > 100 µg/mL | > 100 µg/mL | – | – | –
15 | O=C1O[C@H](c2ccccc2)[C@@](Cn2cncn2)(c2ccccc2Cl)O1 | > 100 µg/mL | 0.31 µg/mL | 6.3 µg/mL (≈ 17.7 µM) | > 100 µg/mL | – | – | –
16 | O=C(c1ccc(Cl)cc1)C(O)(Cn1ccnc1)c1ccc(Cl)cc1 (stereo not drawn) | > 100 µg/mL | 20 µg/mL | 0.1 µg/mL (≈ 0.277 µM) | > 100 µg/mL | – | – | –
17 | Cc1ccc(C(O)C(O)(Cn2cncn2)c2ccc(C)cc2)cc1 (stereo not drawn) | > 100 µg/mL | 2.5 µg/mL | 1.6 µg/mL (≈ 4.95 µM) | > 100 µg/mL | – | – | –
18 | COc1ccc(C(O)C(O)(Cn2cncn2)c2ccc(OC)cc2)cc1 (stereo not drawn) | > 100 µg/mL | > 20 µg/mL | 25 µg/mL (≈ 70.3 µM) | > 100 µg/mL | – | – | –
19 | CC(C)C(O)(Cn1cncn1)C(=O)c1ccc(Cl)cc1 (stereo not drawn) | 100 µg/mL (≈ 340 µM) | 0.63 µg/mL | 0.2 µg/mL (≈ 0.681 µM) | > 100 µg/mL | – | – | –
20 | CC(O)(c1ccc(Cl)cc1)C(O)(Cn1ccnc1)c1ccc(F)cc1 (stereo not drawn) | > 100 µg/mL | 10 µg/mL | 1.6 µg/mL (≈ 4.43 µM) | > 100 µg/mL | – | – | –
21 | O=C(c1ccc(F)cc1)C(O)(Cn1cnnc1)c1ccc(F)cc1 (stereo not drawn) | > 100 µg/mL | > 20 µg/mL | > 100 µg/mL | > 100 µg/mL | – | – | –
22 | OC(c1ccc(Cl)cc1Cl)C(O)(Cn1cncn1)c1ccc(F)cc1 (stereo not drawn) | > 100 µg/mL | 0.31 µg/mL | 0.1 µg/mL (≈ 0.262 µM) | > 100 µg/mL | – | – | –
23 | O=C(c1ccc(Cl)cc1Cl)C(O)(Cc1ccccc1)Cn1cncn1 (stereo not drawn) | > 100 µg/mL | 5 µg/mL | 1.6 µg/mL (≈ 4.25 µM) | > 100 µg/mL | – | – | –
24 | O=C1O[C@H](c2ccc(Cl)cc2)[C@](Cn2cncn2)(c2ccc(Cl)cc2Cl)O1 (relative stereo) | > 100 µg/mL | – | – | > 100 µg/mL | – | >20 µg/mL | 25 µg/mL (≈ 58.9 µM)
